# Assay results pooled from the literature.
# Compare with care: the assays were run in different laboratories.
# Target: Protein kinase C iota type (PRKCI, Homo sapiens, UniProt P41743)
# One construct used (P41743 1-596): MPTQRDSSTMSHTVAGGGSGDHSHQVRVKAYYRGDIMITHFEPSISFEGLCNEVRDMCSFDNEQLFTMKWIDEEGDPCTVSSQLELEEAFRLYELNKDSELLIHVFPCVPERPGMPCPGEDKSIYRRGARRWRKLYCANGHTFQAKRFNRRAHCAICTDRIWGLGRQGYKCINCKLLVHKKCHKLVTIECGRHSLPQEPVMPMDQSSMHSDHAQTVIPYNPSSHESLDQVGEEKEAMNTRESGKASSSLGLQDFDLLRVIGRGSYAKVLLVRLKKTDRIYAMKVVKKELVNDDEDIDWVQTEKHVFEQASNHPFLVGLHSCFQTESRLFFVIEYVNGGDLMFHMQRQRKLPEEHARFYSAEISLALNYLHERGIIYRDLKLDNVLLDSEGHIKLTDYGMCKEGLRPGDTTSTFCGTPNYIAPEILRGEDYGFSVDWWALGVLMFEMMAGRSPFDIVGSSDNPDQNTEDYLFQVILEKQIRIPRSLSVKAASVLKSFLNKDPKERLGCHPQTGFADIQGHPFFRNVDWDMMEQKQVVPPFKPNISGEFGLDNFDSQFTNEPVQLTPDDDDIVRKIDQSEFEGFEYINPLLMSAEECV
Compound,test,setting,measurement,value
CCS(=O)(=O)c1cc2cc(C[C@@](O)(CC(C)(C)c3ccc(F)cc3C(N)=O)C(F)(F)F)[nH]c2cn1,"cell-free assay, competition with immobilised ligand",1 µM,remaining binding,100%
c1ccc(CNc2nc(N3CCOc4ccccc43)nc3c2CCCC3)cc1,"target engagement in cells, inhibitor, chemoproteomics",20 mM,inhibition,-0.4%
N#CCCc1ccc2c(c1)-c1[nH]c3ccc([N+](=O)[O-])cc3c1CC(=O)N2,cell-free assay,0.5 µM,remaining signal,65.3%
CC(C)(O)[C@H]1CC[C@H](Nc2ccc3ncc(-c4cccc(C(F)(F)F)c4)n3n2)CC1,"enzyme activity, inhibitor",1 µM,remaining activity,128%
CC(C)(C)c1nc(-c2cccc(NS(=O)(=O)c3c(F)cccc3F)c2F)c(-c2ccnc(N)n2)s1,"enzyme activity, inhibitor, radiometric",1 µM,remaining activity,100%
CC(C)(O)c1cncc(-c2nc3ccc(F)cc3n2C2CC2)c1,"cell-free assay, competition with immobilised ligand",1 µM,remaining binding,89%
CC(C)c1ccc(NC(=O)c2cccs2)c(-c2nc3ccccc3[nH]c2=O)c1,"enzyme activity, inhibitor",1 µM,activity vs control,94%
O=C(Nc1cnn(-c2csc(C(=O)NC3COC3)c2)c1)Nc1ccccc1Cl,"enzyme activity, inhibitor",5 µM,remaining activity,95.5%
N[C@@H]1CCN(c2nccc(-c3cnn4ncccc34)n2)C1,binding,1 µM,remaining binding,33%
C[C@H](c1cccc(C#N)c1)n1cc(Cl)cc(C(N)=O)c1=N,"cell-free assay, competition with immobilised ligand",1 µM,remaining binding,100%
CCN(CC)CCNC(=O)c1c(C)[nH]c(/C=C2\C(=O)Nc3ccc(F)cc32)c1C,"enzyme activity, inhibitor",10 µM,inhibition,1%
Cn1nc(C(=O)NCc2ccc(C(=O)O)cc2)cc1-c1ccc2[nH]ccc2c1,"cell-free assay, competition with immobilised ligand",0.1 µM,remaining binding,80%
CN(C)C1CCN(CC#Cc2nn(C3CCCC3)c3nc(NCc4ccccc4)ncc23)C1 (stereo not drawn),"enzyme activity, inhibitor, FRET",0.1 µM,inhibition,9%
CNC(=O)c1cc(Oc2ccc(NC(=O)Nc3ccc(Cl)c(C(F)(F)F)c3)cc2)ccn1,"enzyme activity, inhibitor",10 µM,inhibition,9%
Cc1ccc(-n2nc(C(C)(C)C)cc2NC(=O)Nc2ccc(OCCN3CCOCC3)c3ccccc23)cc1,"enzyme activity, inhibitor",10 µM,inhibition,3%
O=C1NC(=O)c2cc(Nc3ccc(F)cc3)c(Nc3ccc(F)cc3)cc21,cell-free assay,0.5 µM,remaining signal,89%
Cc1c[nH]c2nccc(Oc3c(F)cc(Nc4cc(Cl)nc(N)n4)cc3F)c12,"cell-free assay, competition with immobilised ligand",0.1 µM,remaining binding,100%
Cc1cnc(NC2CCOCC2)nc1-n1cnc(C(=O)NC(CN)c2cc(F)cc(Cl)c2)c1 (stereo not drawn),"enzyme activity, inhibitor, radiometric",1 µM,remaining activity,106%
CN1CC(Oc2cnc(C#N)cc2-c2ccn3nc(NC(=O)C4CC4)cc3c2)C1,"enzyme activity, inhibitor",1 µM,inhibition,-8%
Cc1ccc(C(=O)NCc2ccsc2)cc1C#Cc1cn(C(C)C)c2ncnc(N)c12,"enzyme activity, inhibitor",1 µM,activity vs control,96%
CNCc1ccc(-c2cc(-c3nc(-c4ccc(S(=O)(=O)C(C)C)cc4)cnc3N)on2)cc1,"enzyme activity, inhibitor",0.4 µM,inhibition,0%
CO[C@@H](C)c1c(Nc2ccc([C@H](N(C)C(=O)C3CCS(=O)(=O)CC3)C(F)(F)F)cc2)cnc2cc(Cl)nn12,"cell-free assay, competition with immobilised ligand",1 µM,remaining binding,72%
COc1cc2ncnc(Nc3ccc(Oc4ccccc4)cc3C)c2cc1OC,"enzyme activity, inhibitor",1 µM,inhibition,3%
O=C(NC[C@@H]1[C@H]2CN(C(=O)OCc3cc(C(F)(F)F)cc(C(F)(F)F)c3)C[C@@H]12)c1ccc2[nH]nnc2c1,"cell-free assay, competition with immobilised ligand",1 µM,remaining binding,98%
CC/C(=N\NC(=O)NCc1cccc(O)c1)c1ccc(O)c(C)c1O,"enzyme activity, inhibitor",0.1 µM,inhibition,15.8%
Nc1c(C(=O)NCc2ccc(C(=O)NCCCC3CCCCC3)cc2)cnn1-c1ccccc1,"cell-free assay, competition with immobilised ligand",0.1 µM,remaining binding,97%
CCCOc1ccc(OC)c(F)c1C(=O)c1ccc(C(=O)N[C@@H]2CNC[C@H]2NC(=O)c2ccc3[nH]ncc3c2)cc1,"enzyme activity, inhibitor",10 µM,remaining activity,89%
